# Laboratory results from PMC8085964 (Pharmacology Research & Perspectives, 2021).
# Entries after “also recorded” stand apart in the source; their conditions may differ.
# Tests used:
# [1] = Clinical safety assessments; format: in vivo, healthy male participants (human); conditions: for tolerability: healthy participants, result in words
# Outline: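 Healthy young males (18–40 y, BMI 18–35) got a single oral test compound dose of 40 mg/kg by weight, then a 400 mg/day antiretroviral for 13 days under daily directly observed treatment. They stayed inpatient ≥24 h before and after dosing (days 1–3, 15–17). Vital signs were checked and adverse events or symptoms monitored. Examination, biochemistry, haematology, urinalysis and ECG were done at screening.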
# [2] = Effect of efavirenz on R‐ and S‐PZQ pharmacokinetics; format: in vivo, healthy male participants (human); conditions: for AUCt0‐tlast, Geo Mean / C max, Geo Mean / Clearance/F, Geo Mean / Elimination rate constant, Geo Mean / Half‐Life, Geo Mean / T max, Geo Mean / V d/F, Geo Mean / AUCinf, Geo Mean: plasma
# [3] = Effect of ritonavir on R‐ and S‐PZQ pharmacokinetics; format: in vivo, healthy male participants (human); conditions: for AUCt0‐tlast, Geo Mean / C max, Geo Mean / Elimination rate constant, Geo Mean / Half‐Life, Geo Mean / T max, Geo Mean / V d/F, Geo Mean / AUCinf, Geo Mean / Clearance/F, Geo Mean: plasma; for effect of ritonavir on pharmacokinetics: result in words
# [4] = should be maintained for at least 4 h for efficacy; cited from earlier work
# [5] = patients pre‐exposed to rifampicin; cited from earlier work
# [6] = PZQ + Efavirenz (treatment): 40 mg/kg racemic PZQ after 400 mg efavirenz/day
# [7] = PZQ alone (reference), single oral 40 mg/kg racemic PZQ, efavirenz arm
# [8] = PZQ + Ritonavir (treatment): 40 mg/kg racemic PZQ after 100 mg ritonavir/day for 14 days
# [9] = PZQ + Ritonavir (treatment): 40 mg/kg racemic PZQ after 100 mg ritonavir/day for 14 days, 40 mg/kg
# [10] = PZQ alone (reference), single oral 40 mg/kg racemic PZQ, ritonavir arm
# [11] = PZQ alone (reference), single oral 40 mg/kg racemic PZQ, ritonavir arm, 40 mg/kg
compound,measurement,setting,value
CC(C)c1nc(CN(C)C(=O)N[C@H](C(=O)N[C@@H](Cc2ccccc2)C[C@H](O)[C@H](Cc2ccccc2)NC(=O)OCc2cncs2)C(C)C)cs1 [ritonavir],tolerability,[1],generally well tolerated
O=C(C1CCCCC1)N1CC(=O)N2CCc3ccccc3[C@@H]2C1 [R‐Praziquantel],"AUCt0‐tlast, Geo Mean",[2]; [6],248.02 ng·h/mL
same,"C max, Geo Mean",[2]; [6],104.32 ng/mL
same,"Clearance/F, Geo Mean",[2]; [6],8449.32 L/h
same,"Elimination rate constant, Geo Mean",[2]; [6],0.25 h⁻¹
same,"Half‐Life, Geo Mean",[2]; [6],2.76 h
same,"T max, Geo Mean",[2]; [6],1.64 h
same,"V d/F, Geo Mean",[2]; [6],33637.78 L
same,"AUCinf, Geo Mean","[2]; PZQ + Efavirenz (treatment): 40 mg/kg racemic PZQ after 400 mg efavirenz/day, 40 mg/kg",281.43 ng·h/mL
same,"AUCinf, Difference observed",[2]; PZQ + efavirenz vs PZQ alone,−74.36%
same,"AUCinf, Treatment/reference GMR",[2]; PZQ + efavirenz vs PZQ alone,23.20%
same,"AUCt0‐tlast, Difference observed",[2]; PZQ + efavirenz vs PZQ alone,−76.90%
same,"AUCt0‐tlast, Treatment/reference GMR",[2]; PZQ + efavirenz vs PZQ alone,21.75%
same,"C max, Difference observed",[2]; PZQ + efavirenz vs PZQ alone,−82.52%
same,"C max, Treatment/reference GMR",[2]; PZQ + efavirenz vs PZQ alone,21.21%
same,"Clearance/F, Difference observed",[2]; PZQ + efavirenz vs PZQ alone,546.74%
same,"Elimination rate constant, Difference observed",[2]; PZQ + efavirenz vs PZQ alone,3.45%
same,"Half‐Life, Difference observed",[2]; PZQ + efavirenz vs PZQ alone,17.63%
same,"T max, Difference observed",[2]; PZQ + efavirenz vs PZQ alone,−18.22%
same,"V d/F, Difference observed",[2]; PZQ + efavirenz vs PZQ alone,280.92%
same,reduction in AUCinf (exposure) by efavirenz,[2]; PZQ + efavirenz vs PZQ alone,4 fold
same,"AUCinf, Geo Mean",[2]; [7],1213.15 ng·h/mL
same,"AUCt0‐tlast, Geo Mean",[2]; [7],1140.41 ng·h/mL
same,"C max, Geo Mean",[2]; [7],491.78 ng/mL
same,"Clearance/F, Geo Mean",[2]; [7],1960.10 L/h
same,"Elimination rate constant, Geo Mean",[2]; [7],0.26 h⁻¹
same,"Half‐Life, Geo Mean",[2]; [7],2.66 h
same,"T max, Geo Mean",[2]; [7],1.88 h
same,"V d/F, Geo Mean",[2]; [7],7507.98 L
same,change in the T max when co‐administered with efavirenz,[2]; result in words,no change
same,"AUCt0‐tlast, Geo Mean",[3]; [8],950.73 ng·h/mL
same,"C max, Geo Mean",[3]; [8],354.34 ng/mL
same,"Elimination rate constant, Geo Mean",[3]; [8],0.26 h⁻¹
same,"Half‐Life, Geo Mean",[3]; [8],2.71 h
same,"T max, Geo Mean",[3]; [8],1.53 h
same,"V d/F, Geo Mean",[3]; [8],8772.21 L
same,"AUCinf, Geo Mean",[3]; [9],1057.66 ng·h/mL
same,"Clearance/F, Geo Mean",[3]; [9],2241.23 L/h
same,"AUCinf, Difference observed",[3]; PZQ + ritonavir vs PZQ alone,17.62%
same,"AUCinf, Treatment/reference GMR",[3]; PZQ + ritonavir vs PZQ alone,104.41%
same,"AUCt0‐tlast, Difference observed",[3]; PZQ + ritonavir vs PZQ alone,22.8%
same,"AUCt0‐tlast, Treatment/reference GMR",[3]; PZQ + ritonavir vs PZQ alone,107.06%
same,"C max, Difference observed",[3]; PZQ + ritonavir vs PZQ alone,13.70%
same,"C max, Treatment/reference GMR",[3]; PZQ + ritonavir vs PZQ alone,114.88%
same,"Clearance/F, Difference observed",[3]; PZQ + ritonavir vs PZQ alone,4.36%
same,"Elimination rate constant, Difference observed",[3]; PZQ + ritonavir vs PZQ alone,26.08%
same,"Half‐Life, Difference observed",[3]; PZQ + ritonavir vs PZQ alone,−28.64%
same,"T max, Difference observed",[3]; PZQ + ritonavir vs PZQ alone,−15.46%
same,"V d/F, Difference observed",[3]; PZQ + ritonavir vs PZQ alone,−15.74%
same,effect of ritonavir on pharmacokinetics,"[3]; PZQ + ritonavir vs PZQ alone, listed as R‐PZQ",no significant effect; also recorded: did not have a significant inhibitory effect
same,"AUCt0‐tlast, Geo Mean",[3]; [10],888.02 ng·h/mL
same,"C max, Geo Mean",[3]; [10],308.44 ng/mL
same,"Elimination rate constant, Geo Mean",[3]; [10],0.19 h⁻¹
same,"Half‐Life, Geo Mean",[3]; [10],3.57 h
same,"T max, Geo Mean",[3]; [10],1.69 h
same,"V d/F, Geo Mean",[3]; [10],12034.61 L
same,"AUCinf, Geo Mean",[3]; [11],1012.96 ng·h/mL
same,"Clearance/F, Geo Mean",[3]; [11],2340.12 L/h
O=C1Nc2ccc(Cl)cc2[C@@](C#CC2CC2)(C(F)(F)F)O1 [efavirenz],participants with mild dizziness,"[1]; efavirenz group, symptoms disappearing by day 5",33%
"O=C(C1CCCCC1)N1CC(=O)N2CCc3ccccc3C2C1 (stereo not shown) [PZQ, praziquantel]",attainment of the MEC (1 µg/mL for at least 4 h),"[2]; PZQ with efavirenz, result in words",all participants failed to attain the MEC for more than the minimum 4 h
same,tolerability,[1],generally well tolerated
same,minimum effective concentration (MEC),[4],1 µg/mL
same,participants without detectable levels,[5],7 out of 10
O=C(C1CCCCC1)N1CC(=O)N2CCc3ccccc3[C@H]2C1 [S‐Praziquantel],"AUCinf, Geo Mean",[2]; [6],871.84 ng·h/mL
same,"AUCt0‐tlast, Geo Mean",[2]; [6],826.17 ng·h/mL
same,"C max, Geo Mean",[2]; [6],329.98 ng/mL
same,"Clearance/F, Geo Mean",[2]; [6],2727.44 L/h
same,"Elimination rate constant, Geo Mean",[2]; [6],0.35 h⁻¹
same,"Half‐Life, Geo Mean",[2]; [6],2.00 h
same,"T max, Geo Mean",[2]; [6],1.81 h
same,"V d/F, Geo Mean",[2]; [6],7887.36 L
same,"AUCinf, Difference observed",[2]; PZQ + efavirenz vs PZQ alone,−75.26%
same,"AUCt0‐tlast, Difference observed",[2]; PZQ + efavirenz vs PZQ alone,−75.16%
same,"AUCt0‐tlast, Treatment/reference GMR",[2]; PZQ + efavirenz vs PZQ alone,15.26%
same,"C max, Difference observed",[2]; PZQ + efavirenz vs PZQ alone,−76.85%
same,"Clearance/F, Difference observed",[2]; PZQ + efavirenz vs PZQ alone,950.27%
same,"Elimination rate constant, Difference observed",[2]; PZQ + efavirenz vs PZQ alone,11.76%
same,"Half‐Life, Difference observed",[2]; PZQ + efavirenz vs PZQ alone,−15.83%
same,"T max, Difference observed",[2]; PZQ + efavirenz vs PZQ alone,−25.48%
same,"V d/F, Difference observed",[2]; PZQ + efavirenz vs PZQ alone,757.72%
same,"AUCt0‐tlast, Geo Mean",[2]; [7],5413.80 ng·h/mL
same,"C max, Geo Mean",[2]; [7],1991.32 ng/mL
same,"Clearance/F, Geo Mean",[2]; [7],419.40 L/h
same,"Elimination rate constant, Geo Mean",[2]; [7],0.31 h⁻¹
same,"Half‐Life, Geo Mean",[2]; [7],2.27 h
same,"T max, Geo Mean",[2]; [7],2.42 h
same,"V d/F, Geo Mean",[2]; [7],1373.82 L
same,"AUCinf, Geo Mean","[2]; PZQ alone (reference), single oral 40 mg/kg racemic PZQ, efavirenz arm, 40 mg/kg",5669.77 ng·h/mL
same,"AUCinf, Geo Mean",[3]; [8],7291.05 ng·h/mL
same,"AUCt0‐tlast, Geo Mean",[3]; [8],7083.71 ng·h/mL
same,"Clearance/F, Geo Mean",[3]; [8],325.12 L/h
same,"Elimination rate constant, Geo Mean",[3]; [8],0.38 h⁻¹
same,"Half‐Life, Geo Mean",[3]; [8],1.81 h
same,"T max, Geo Mean",[3]; [8],1.60 h
same,"V d/F, Geo Mean",[3]; [8],847.06 L
same,"C max, Geo Mean",[3]; [9],2336.96 ng/mL
same,"AUCinf, Difference observed",[3]; PZQ + ritonavir vs PZQ alone,69.84%
same,"AUCinf, Treatment/reference GMR",[3]; PZQ + ritonavir vs PZQ alone,175.49%
same,"AUCt0‐tlast, Difference observed",[3]; PZQ + ritonavir vs PZQ alone,71.88%
same,"AUCt0‐tlast, Treatment/reference GMR",[3]; PZQ + ritonavir vs PZQ alone,178.30%
same,"C max, Difference observed",[3]; PZQ + ritonavir vs PZQ alone,88.41%
same,"Clearance/F, Difference observed",[3]; PZQ + ritonavir vs PZQ alone,−44.37%
same,"Elimination rate constant, Difference observed",[3]; PZQ + ritonavir vs PZQ alone,34.38%
same,"Half‐Life, Difference observed",[3]; PZQ + ritonavir vs PZQ alone,−19.25%
same,"T max, Difference observed",[3]; PZQ + ritonavir vs PZQ alone,−24.58%
same,"V d/F, Difference observed",[3]; PZQ + ritonavir vs PZQ alone,−55.79%
same,effect of ritonavir on pharmacokinetics,[3]; PZQ + ritonavir vs PZQ alone,significant effect
same,"AUCinf, Geo Mean",[3]; [10],4154.79 ng·h/mL
same,"AUCt0‐tlast, Geo Mean",[3]; [10],3972.89 ng·h/mL
same,"Clearance/F, Geo Mean",[3]; [10],570.54 L/h
same,"Elimination rate constant, Geo Mean",[3]; [10],0.31 h⁻¹
same,"Half‐Life, Geo Mean",[3]; [10],2.25 h
same,"T max, Geo Mean",[3]; [10],2.20 h
same,"V d/F, Geo Mean",[3]; [10],1847.59 L
same,"C max, Geo Mean",[3]; [11],1174.93 ng/mL
